Experimental data from paper PMC2668213 (Journal of medicinal chemistry, 2008).

Assays:
SERT [1] = assay: MicroPET baseline regional brain uptake in anesthetized cynomolgus monkeys; assay type: in vivo, cynomolgus monkey
[2] = Protein-bound tracer in plasma; assay type: in vivo, cynomolgus monkey; settings: range over the time points of the study
Method in brief: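 Arterial plasma was sampled after injection of the fluorine-18 labelled test compound during a baseline microPET study in a cynomolgus monkey. Samples spanned 1 to 180 min post-injection. The percentage of tracer bound to plasma protein was determined at each time point. The same samples underwent radio-HPLC metabolite analysis.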

SERT [3] = assay: HRRT PET baseline study in awake rhesus monkey; assay type: in vivo

O=C(OCC[18F])C1C2CCC(CC1c1cccc(/C=C\I)c1)N2 (stereo not drawn) [[^18F]1, 2β-Carbo(2-[^18F]fluoroethoxy)-3β-(3′-((Z)-2-iodoethenyl)phenyl)nortropane]
time of peak uptake, caudate (SERT [1]; anesthetized): 55 min | time of peak uptake, cerebellum (SERT [1]; anesthetized): ~ 27 min | time of peak uptake, medulla (SERT [1]; anesthetized): 35 min | time of peak uptake, midbrain (SERT [1]; anesthetized): 45 min | time of peak uptake, pons (SERT [1]; anesthetized): 45 min | time of peak uptake, putamen (SERT [1]; anesthetized): 45 min | time of peak uptake, thalamus (SERT [1]; anesthetized): 45 min | time at which uptake ratios stabilize (SERT [1]; anesthetized cynomolgus monkey): ~ 175 minutes | time at which washout from the SERT-rich brain regions begins (SERT [1]; anesthetized cynomolgus monkey): ~ 65 minutes | time at which washout from the cerebellum begins (SERT [1]; anesthetized cynomolgus monkey): ~ 27 minutes | percentage of protein-bound tracer in plasma [2]: 5.6 - 8.5% | time of peak uptake, caudate (SERT [3]; awake rhesus): 45 min | time of peak uptake, cerebellum (SERT [3]; awake rhesus): 45 min | time of peak uptake, medulla (SERT [3]; awake rhesus): 35 min | time of peak uptake, midbrain (SERT [3]; awake rhesus): 45 min | time of peak uptake, pons (SERT [3]; awake rhesus): 85 min | time of peak uptake, putamen (SERT [3]; awake rhesus): 45 min | time of peak uptake, thalamus (SERT [3]; awake rhesus): 45 min | time of peak uptake in thalamus, putamen, midbrain, and caudate (SERT [3]; awake rhesus monkey): ~ 45 min

O=C(OCC[18F])C1C2CCC(CC1c1cccc(/C=C\Br)c1)N2 (stereo not drawn) [[^18F]2, 2β-Carbo(2-[^18F]fluoroethoxy)-3β-(3′-((Z)-2-bromoethenyl)phenyl)nortropane]
time of peak uptake, cerebellum (SERT [1]; anesthetized): ~ 30 min | time of peak uptake in the SERT-rich brain regions (SERT [1]; anesthetized cynomolgus monkey): 55 to 65 min

O=C(OCCC[18F])C1C2CCC(CC1c1cccc(/C=C\Br)c1)N2 (stereo not drawn) [[^18F]4, 2β-Carbo(3-[^18F]fluoropropoxy)-3β-(3′-((Z)-2-bromoethenyl)phenyl)nortropane]
time of peak uptake in the SERT-rich brain regions (SERT [1]; anesthetized cynomolgus monkey): 35 to 45 min
